# Calls of active or inactive are those of the source. The rule behind the calls is not given here.
# Key:
# [1] = test system: MT4; test: (§1) Cytotoxic activity against mock-infected human MT4 cellls assessed as reduction in cell viability by MTT assay; format: cell-based; conditions: mt4
# Outline: (§2)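 Mock-infected MT-4 cells (6×10^5 cells/mL) run in parallel with infected wells. Compounds tested as serial five-fold dilutions in triplicate. Viability read by MTT at 540/690 nm after 5 days, using the median OD of two or three wells. CC50 is the concentration reducing mock-infected cell viability by 50%. '>' marks the highest concentration tested that was non-cytotoxic.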
# [2] = test system: Human immunodeficiency virus 1; test: Antiviral activity against HIV1 3B infected in human MT4 cells assessed as inhibition of viral-induced cytopathic effect by MTT assay; format: functional, organism-based
# Outline: (§3)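 MT-4 cells resuspended at 6×10^5 cells/mL and infected with HIV-1 IIIB or HIV-2 ROD at 100-300 CCID50. Compounds tested as serial five-fold dilutions in triplicate wells. Viability read by MTT reduction at 540 and 690 nm after 5 days. Median OD of two or three wells used. EC50 is the concentration giving 50% protection from viral cytopathicity.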
# [3] = test system: Human immunodeficiency virus 2; test: Antiviral activity against HIV2 ROD […] infected in human MT4 cells assessed as inhibition of viral-induced cytopathic effect by MTT assay; format: functional, organism-based, ISOLATE ROD; outline: as §3
# [4] = Selectivity index, ratio of CC50 for cytotoxic activity against mock-infected human MT4 cells to EC50 for antiviral activity against HIV1 3B infected in human MT4 cells; format: toxicity, cell-based; conditions: mock-infected (CC50) and HIV1 3B infected (EC50)
# Outline: (§4)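 SI calculated as CC50 (mock-infected MT-4, MTT, 5 days) divided by EC50 against HIV-1 IIIB or HIV-2 ROD in MT-4 cells measured in the same MTT cytoprotection assay.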
# [5] = as §1; format: cell-based; conditions: mock-infected MT4 cells; outline: as §2
# [6] = Selectivity index, ratio of CC50 for cytotoxic activity against mock-infected human MT4 cells to EC50 for antiviral activity against HIV2 ROD […] infected in human MT4 cells; format: toxicity, cell-based; conditions: mock-infected (CC50) and HIV2 ROD infected (EC50); outline: as §4
# [7] = molecular target: Human immunodeficiency virus type 1 reverse transcriptase (Human immunodeficiency virus 1) (UniProt Q72547); test: Inhibition of RNase H inhibition activity of HIV-1 BH10 reverse transcriptase expressed in Escherichia coli at 100 uM pre-incubated for 5 mins before [32P]-labeled template primer 31Trna/21P addition by polyacrylamide gel electrophoresis method
# Outline: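 Recombinant WT HIV-1 BH10 RT (20-40 nM) preincubated with compound for 5 min at 37°C. Buffer: 50 mM Tris-HCl pH 8.0, 50 mM NaCl, 5 mM MgCl2, 5% DMSO. Reactions started with 25 nM 5'-[32P]-labeled 31Trna/21P template-primer. Sampled from 0 to 4 min at 37°C, quenched with EDTA/formamide, and resolved by denaturing PAGE.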
# [8] = Human immunodeficiency virus 1, 3B, MT4
# [9] = Human immunodeficiency virus 2, ISOLATE ROD, MT4
inhibition [7],Compound,CC50 [1],EC50 [2],EC50 [3],selectivity ratio [4],CC50 [5],"EC50 [2, 8]",selectivity ratio [6],"EC50 [3, 9]"
,Cc1nnc(C(=O)NC(C)(C)c2nc(C(=O)NCc3ccc(F)cc3)c(O)c(=O)n2C)o1 [RALTEGRAVIR POTASSIUM],> 51.8 µM,0.0077 µM,0.016 µM,,,,,
,O=c1c2cc(Br)ccc2n(Cc2cn(Cc3ccc(Br)cc3)nn2)c(=O)n1O,,,,< 1,21.8 µM,> 21.8 µM,< 1,> 21.8 µM
,O=c1nc(Nc2cccc(-c3cn(CCCc4ccccc4)nn3)c2)c2cccnc2n1O,,,,9,239 µM,26.1 µM,< 1,> 239 µM
,Cc1ccc(Cn2cc(-c3ccccc3Nc3nc(=O)n(O)c4ncccc34)nn2)cc1,,,,< 1,1.1 µM,> 1.1 µM,< 1,> 1.1 µM
,O=c1c2cc(Br)ccc2n(Cc2cn(Cc3ccc(F)c(F)c3)nn2)c(=O)n1O,,,,< 1,24.7 µM,> 24.7 µM,< 1,> 24.7 µM
,O=C(Cn1cc(-c2cccc(Nc3nc(=O)n(O)c4ncccc34)c2)nn1)Nc1ccc(F)cc1,,,,> 1,> 265 µM,232 µM,1,> 265 µM
Active,O=c1c2cc(Br)ccc2n(Cc2cn(Cc3ccc(F)cc3)nn2)c(=O)n1O,,,,< 1,25.1 µM,> 25.1 µM,< 1,> 25.1 µM
,O=c1nc(Nc2cccc(-c3cn(CCc4ccccc4)nn3)c2)c2cccnc2n1O,,,,> 31,> 294 µM,9.5 µM,> 20,14.6 µM
,O=c1c2cc(Br)ccc2n(Cc2cn(Cc3cccc(F)c3)nn2)c(=O)n1O,,,,< 1,24.9 µM,> 24.9 µM,< 1,> 24.9 µM
,Cc1ccccc1Cn1cc(Cn2c(=O)n(O)c(=O)c3cc(Br)ccc32)nn1,,,,< 1,17.8 µM,> 17.8 µM,< 1,> 17.8 µM
,Cc1nnc(C(=O)NC(C)(C)c2nc(C(=O)NCc3ccc(F)cc3)c(O)c(=O)n2C)o1,,,,,> 55.8 µM,0.0078 µM,,0.011 µM
,O=c1c2cc(Br)ccc2n(Cc2cn(Cc3ccc(Cl)cc3)nn2)c(=O)n1O,,,,< 1,24.1 µM,> 24.1 µM,< 1,> 24.1 µM
,O=c1c2cc(Br)ccc2n(Cc2cn(Cc3ccccc3)nn2)c(=O)n1O,,,,< 1,23.7 µM,> 23.7 µM,< 1,> 23.7 µM
,O=c1nc(Nc2ccccc2-c2cn(Cc3ccc(F)cc3)nn2)c2cccnc2n1O,,,,< 1,2.7 µM,> 2.7 µM,< 1,> 2.7 µM
,O=c1nc(Nc2cccc(-c3cn(Cc4ccc(F)cc4)nn3)c2)c2cccnc2n1O,,,,> 318,> 291 µM,0.92 µM,> 103,2.82 µM
,O=c1nc(Nc2cccc(-c3cn(-c4cccc5ccccc45)nn3)c2)c2cccnc2n1O,,,,> 10,> 279 µM,27.1 µM,> 4,69.4 µM
,O=C(Cn1cc(-c2cccc(Nc3nc(=O)n(O)c4ncccc34)c2)nn1)Nc1ccccc1,,,,> 10,> 275 µM,26.8 µM,1,> 275 µM
,O=C(Cn1cc(-c2cccc(Nc3nc(=O)n(O)c4ncccc34)c2)nn1)c1ccc(F)cc1,,,,> 91,> 273 µM,3 µM,1,> 273 µM
,COc1cc2c(cc1Cc1cccc(Cl)c1F)c(=O)c(C(=O)O)cn2[C@H](CO)C(C)C,,,,,6.3 µM,0.0023 µM,,0.0038 µM
,Cc1cccc(Cn2cc(Cn3c(=O)n(O)c(=O)c4cc(Br)ccc43)nn2)c1,,,,< 1,24 µM,> 24 µM,< 1,> 24 µM
,O=c1c2cc(Br)ccc2n(Cc2cn(Cc3ccccc3Cl)nn2)c(=O)n1O,,,,< 1,22.3 µM,> 22.3 µM,< 1,> 22.3 µM
,O=c1c2cc(Br)ccc2n(Cc2cn(Cc3ccc([N+](=O)[O-])cc3)nn2)c(=O)n1O,,,,< 1,22.4 µM,> 22.4 µM,< 1,> 22.4 µM
,O=C(Cn1cc(-c2cccc(Nc3nc(=O)n(O)c4ncccc34)c2)nn1)Nc1ccc(C(F)(F)F)cc1,,,,1,> 239 µM,> 239 µM,1,> 239 µM

# — ChEMBL document CHEMBL4177583, “1-Hydroxypyrido[2,3-d]pyrimidin-2(1H)-ones as novel selective HIV integrase inhibitors obtained via privileged substructure-based compound libraries” (Bioorg Med Chem, 2017)
